GSK3beta inhib: inhibitors of human GSK3beta kinase; P49841; 300,000 tested, 0.038% active; GST-GSK3beta kinase, ADP-Glo luminescence, 60 min; stronger effect = lower value; activity score (negative = inhibition), % at 10 µM;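 active = more than half of replicate wells score below -50%, meaning over 50% inhibition versus plate controls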;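 note: 0% = median DMSO wells and -100% = median GW8510 positive control wells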
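Assay system: GST-tagged human GSK3beta kinase, cell-free; Input: 1.6 ng GSK3beta; Medium: Tris/MgCl2 kinase buffer; Timing: 60 min enzyme reaction, room temperature; Signal: ADP-Glo luminescence quantifying ADP generated by kinase; Evaluation: score relative to plate controls; Benchmarks: DMSO neutral wells and GW8510 at 20 µM as positive.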
STK33 inh: inhibitors of human STK33 kinase. purified STK33, MBP phosphorylation, ADP-Glo luminescence. 320,000 tested, 0.073% active. inhibition, % at 10 µM. Q9BYT3;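 active = inhibition at or above 25%, using the most active replicate where run in duplicate; inactive = inhibition below 25%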
GSK3A inh: human GSK-3 alpha kinase inhibition; P49840; ADP-Glo luminescence, 60 min; inhibition, % at 10 µM; 320,000 tested, 0.1% active;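 active = more than half of replicates show inhibition above 20%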;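 note: GST-tagged GSK-3 alpha with peptide substrate and 25 µM ATP; 0% = DMSO neutral wells and 100% = GW8510 positive control wells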
Target sequence (P49840 whole entry, looked up): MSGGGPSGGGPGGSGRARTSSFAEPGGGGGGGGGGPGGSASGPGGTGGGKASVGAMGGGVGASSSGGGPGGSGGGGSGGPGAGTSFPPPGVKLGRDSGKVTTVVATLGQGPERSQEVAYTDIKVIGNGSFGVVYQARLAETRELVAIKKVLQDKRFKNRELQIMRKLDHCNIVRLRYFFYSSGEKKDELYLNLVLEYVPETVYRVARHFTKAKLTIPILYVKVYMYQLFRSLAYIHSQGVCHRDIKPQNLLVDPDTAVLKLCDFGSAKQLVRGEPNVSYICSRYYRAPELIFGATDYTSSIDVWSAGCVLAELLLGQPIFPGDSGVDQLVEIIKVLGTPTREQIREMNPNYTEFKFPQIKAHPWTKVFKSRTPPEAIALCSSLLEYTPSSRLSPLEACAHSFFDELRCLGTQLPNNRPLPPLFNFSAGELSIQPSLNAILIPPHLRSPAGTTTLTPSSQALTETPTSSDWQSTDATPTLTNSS
DYRK1A inh: Dyrk1A (rat) kinase inhibition | Q63470 | ADP-Glo luminescence, NFATc1 peptide | inhibition, % at 12.5 µM | 310,000 tested, 0.43% active; in the data active = inhibition above about 50%;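 note: plate controls were vehicle with enzyme for no effect and no enzyme for full effect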
ADP-Glo artifact: counter-screen for Dyrk1A inhibitors: ADP-Glo luciferase artifacts | AID 588348 | shares compounds with DYRK1A inh | ADP-Glo luciferase artifact assay, no Dyrk1A, luminescence | 1,300 tested, under 10 active | AC50, µM (titrated, usually from 12 µM), for inactives: at the top dose activity change, negative = inhibition;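 active = fitted half-maximal dose AC50 no more than ten times the top valid tested dose, with luminescence dropping as dose rises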
Starred values were filed as active, the others as inactive; / = no result shown. Only a selection was taken, and hits are over-represented in it overall.

SMILES	GSK3beta inhib	STK33 inh	GSK3A inh	DYRK1A inh	ADP-Glo artifact
COc1c(O)ccc(/C=C(\C#N)c2nc3ccccc3[nH]2)c1[N+](=O)[O-]	1	12	21	73*	8%
CNC(=S)N/N=C/c1ccc(-c2cccc(C(=O)O)c2)o1	-4	1	4	62*	9%
Cn1nnnc1NCc1ccccc1F	-5	0	0	/	/
CCOCCCNC(=O)/C(C#N)=C/c1cc(Br)c(O)c(Br)c1	-11	/	/	55*	11%
Fc1ccccc1CSc1nnc(-c2ccccc2)o1	-2	0	3	4	/
Cc1noc(NS(=O)(=O)c2ccc(N/C=C\C(=O)c3ccc(Br)cc3)cc2)c1C	3	3	-2	63*	7%
COCCN(Cc1cc2cc(C)ccc2[nH]c1=O)S(=O)(=O)c1ccc(Cl)cc1	2	0	-4	3	/
N#CC(C#N)=C1c2cc(S(N)(=O)=O)ccc2-c2ccc(S(N)(=O)=O)cc21	/	/	/	10	/
O=C(CN1CCOCC1)Nc1nc2ccc(F)cc2s1	-1	0	-1	51*	11%
COc1cc(/C=C2\Oc3cc(O)ccc3C2=O)ccc1O	-32	-3	63*	93*	8%
CC(=O)Nc1cccc(NC(=O)c2cc3ccccc3o2)c1	-1	5	-1	53*	4%
COC(=O)c1cccc(NC(=S)NCc2ccc(F)cc2)c1	2	-1	-2	7	/
COc1ccccc1CNC(=O)c1ccc(NC(=O)CC2SC(N3CCCC3)=NC2=O)cc1 (configuration not stated)	/	-2	-1	/	/
COc1ccc(Cn2cccc(NC(=O)Nc3cccc(OC)c3)c2=O)cc1	2	0	-1	1	/
COC(=O)Nc1nnc(CCc2ccccc2)s1	-1	1	-1	5	/
CCCCCCCCN1[C@@H](CC(=O)OC)c2cc(C(F)(F)F)ccc2S1(=O)=O	-2	-1	-2	50*	6%
O=C(NCc1ccc2c(c1)OCO2)c1ccco1	4	0	-1	4	/
O=C(NN1C(=O)/C(=C/c2ccc(O)c([N+](=O)[O-])c2)SC1=S)c1ccccc1Cl	1	0	-6	74*	10%
O=C(Nc1cccc(-c2nc3ncccc3o2)c1)c1cc2ccccc2o1	1	2	-2	56*	8%
COC(=O)[C@]1(C)N[C@H](c2ccc(-c3cccc(Cl)c3)cc2)[C@@H]2C(=O)N(C)C(=O)[C@@H]21	/	0	-2	9	/
CSCCC(NC(=O)c1ccco1)C(=O)NC1CCC(C)CC1 (configuration not stated)	/	0	0	-2	/
CCOc1ccc(C(C)=O)cc1COC(=O)CCc1cc(OC)c(OC)c(OC)c1	1	-1	-2	-1	/
COc1cccc(-c2sc3ccccc3c2-c2ccc(OCCN3CCCC3)cc2)c1	/	0	1	51*	9%
CC(=O)NC12CC3CC(C1)CC(C(=O)Nc1nc4ccc(F)cc4s1)(C3)C2	1	2	-2	79*	7%
O=c1[nH]c(=S)[nH]c2sccc12	2	-2	3	64*	4%
SMILES	GSK3beta inhib	STK33 inh	GSK3A inh	DYRK1A inh	ADP-Glo artifact
Oc1ccc(/C=N/n2c(COc3ccccc3)n[nH]c2=S)c(O)c1	-1	9	9	67*	10%
COc1cc(/C=C2\SC(=O)NC2=O)ccc1Oc1ccc([N+](=O)[O-])cc1[N+](=O)[O-]	-4	-2	2	77*	10%
O=C(Cc1ccccc1)N[C@@H](Cc1ccc(O)cc1)C(=O)O	5	/	/	/	/
CCOC(=O)C1=C(C)N(CCCC(=O)O)C(=O)NC1c1ccc(Cl)cc1 (configuration not stated)	2	1	2	-1	/
CCN1CCN(c2cc(C)c3cc(NC(=O)c4ccncc4)ccc3n2)CC1	3	0	0	1	/
COc1ccc(-n2sc3c(c2=S)-c2cc(OC)ccc2NC3(C)C)cc1	1	-1	-1	1	/
CCC(C)[C@H]1CNCCN1CCc1cccc2ccccc12 (some centres not stated)	3	0	3	51*	10%
N#Cc1nc(-c2cccs2)oc1NCc1ccccc1Cl	-6	1	13	51*	11%
CN(C)Cc1c(C(=O)N/N=C/c2cccc3ccccc23)nnn1-c1nonc1N	0	0	-1	-1	/
COc1ccc(-c2nn(-c3ccccc3)cc2CO)cc1	-1	1	-1	62*	13%
Nc1ccccc1-c1nc2ccccc2[nH]1	1	1	8	6	/
COc1ccc(N(CC(=O)Nc2ccc3c(c2)OCCO3)S(=O)(=O)c2c(C)nn(C)c2C)cc1	-1	1	-5	56*	11%
C=CCOC(=O)C1=C(C)NC(=O)NC1c1ccc(N(C)C)cc1 (configuration not stated)	1	0	-2	/	/
Cc1cc(Nc2ccccc2)n(-c2ccc(C(=O)O)cc2)n1	-1	1	-2	-5	/
CC(C)(NS(=O)(=O)OCC(Cl)(Cl)Cl)c1ccccc1	1	-1	-2	9	/
Cc1cc(Br)ccc1NC(=O)CN(C)C(=O)Cn1c(=O)cnc2ccccc21	3	-1	-3	-1	/
CC(=O)c1ccc(NC(=S)Nc2ccc3cn[nH]c3c2)cc1	-7	5	-1	57*	8%
CCN(CC)CCCNc1ccc2ncn3c4ccc(O)cc4c(=O)c1c23	/	/	/	87*	10%
COc1ccc(NC(=S)Nc2cccc3cnccc23)cc1	2	4	4	56*	7%
Cc1ccc2c(c1C)-c1c(ccc(C)c1C)C(=O)C2=O	/	/	/	54*	9%
CCC[C@H](CN[C@@H](CNC)[C@H](C)CC)NCCc1cc(C(F)(F)F)cc(C(F)(F)F)c1	-4	1	7	9	/
O=C(NCc1ccco1)c1sc2ccccc2c1Cl	-2	1	2	56*	10%
CC[C@@](C)(NS(=O)(=O)OCC(Cl)(Cl)Cl)c1ccccc1	0	0	0	57*	6%
O=C(O)c1cc2ccccc2c2cc(Br)ccc12	2	-2	3	69*	8%
CSc1nc(O)c(/C=C2\C=Nc3ccccc32)[nH]1	-21	9	39	57*	8%
CNc1nc(SC)nc2ccsc12	0	2	0	10	/
COc1ccc(Nc2cc(C)c3ccc(O)cc3n2)cc1	-1	2	1	46	/
O=C(Nc1cccnc1)c1scc2c1OCCO2	-15	4	35	52*	10%
COc1ccc(S(=O)(=O)NC(C)C(=O)NCc2ccccn2)cc1Cl (configuration not stated)	3	0	1	2	/

Screening results from PubChem BioAssay.
